From ChEMBL document CHEMBL1671864, “First assessment in humans of the safety, tolerability, pharmacokinetics, and ex vivo pharmacodynamic antimalarial activity of the new artemisinin derivative artemisone” (Antimicrob Agents Chemother, 2008)

Legend:
Assay type in all cases: ADME, organism-based
[1] = Apparent volume of distribution with respect to the bioavailability in healthy human at 40 mg, po administered as two 20 mg immediate release tablets daily for 3 days during 10 hrs overnight fasting state measured after 3 day; conditions: in vivo, read-out: Vc/F
How it was run: (§1)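 Healthy Caucasian males took 40 mg (2×20-mg IR tablets) or 80 mg (4 tablets) orally daily for 3 days after a 10-h fast. Plasma parent drug was measured by LC/MS-MS from predose to 14 h after the first and third doses. Noncompartmental analysis: AUC by log-linear trapezoid extrapolated via kel, CL/F = dose/AUC, V/F = CL/F÷kel, geometric means.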

[2] = Cmax in healthy human plasma at 40 mg, po administered as two 20 mg immediate release tablets daily for 3 days during 10 hrs overnight fasting state measured after 1 day; set-up: dose 40 mg, route oral
How it was run: (§2)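 Healthy Caucasian males took tablets once daily for 3 days with 240 ml water after a 10-h fast. Heparinised blood was drawn predose and at 0.25–14 h after the first and last doses. Plasma parent drug and metabolites M1–M3 were measured by LC/MS-MS (MRM, deuterated internal standard). Noncompartmental analysis gave Cmax observed, t1/2 = 0.693/kel and MRT = AUMC/AUC. Values are geometric means.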

Plasma = test: Ratio of Cmax in healthy human plasma at 80 mg, po administered as four 20 mg immediate release tablets daily for 3 days during 10 hrs overnight fasting state measured after 1 day to Cmax in healthy human plasma at 80 mg, po administered as four 20 mg immediate release tablets daily for 3 days during 10 hrs overnight fasting state measured after 3 day; conditions: in vivo
How it was run: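 Healthy Caucasian men took tablets daily for 3 days with 240 ml water after 10-h fast. Plasma sampled 0.25–14 h after first and last doses, artemisone measured by LC/MS-MS. Accumulation ratio is Cmax or AUC0-∞ after last dose divided by that after first dose. Noncompartmental analysis, geometric means with 95% CI.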

[3] = Mean residence time in healthy human at 40 mg, po administered as two 20 mg immediate release tablets daily for 3 days during 10 hrs overnight fasting state measured after 1 day; conditions: in vivo; how it was run: as §2
[4] = Half life in healthy human plasma at 40 mg, po administered as single ascending doses as solution during 10 hrs overnight fasting state
How it was run: (§3)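 Healthy Caucasian male volunteers, single oral dose with 240 ml water after a 10-h overnight fast. Heparinised venous blood was drawn predose and at 0.25–14 h. Plasma was stored frozen. Parent drug and metabolites M1–M3 were measured by LC/MS-MS (MRM, deuterated internal standard). Noncompartmental analysis gave Cmax observed, t1/2 = 0.693/kel (terminal regression) and MRT = AUMC/AUC. Values are geometric means.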

[5] = Apparent volume of distribution with respect to the bioavailability in healthy human at 80 mg, po administered as four 20 mg immediate release tablets daily for 3 days during 10 hrs overnight fasting state measured after 3 day; conditions: in vivo, read-out: Vc/F; how it was run: as §1
[6] = AUC in healthy human plasma at 30 mg, po administered as single ascending doses as solution during 10 hrs overnight fasting state; set-up: time < 10 hr, dose 30 mg, route oral
How it was run: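 Single ascending oral doses in healthy Caucasian men, given fasted (10-h overnight) with 240 ml water: 10, 20, 30 or 40 mg as oral solution, or 80 mg as IR tablets. Parent plasma levels by LC/MS-MS over 0.25–14 h. Noncompartmental analysis: kel by terminal-phase least-squares regression, AUC extrapolated to infinity, CL/F = dose/AUC, V/F = CL/F÷kel.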

[7] = Tmax in healthy human plasma at 10 mg, po administered as single ascending doses as solution during 10 hrs overnight fasting state
How it was run: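 Healthy Caucasian male volunteers, randomized within each dose group against placebo, given a single oral solution with 240 ml water after a 10-h overnight fast. Plasma sampled predose and at 0.25–14 h, quantified by LC/MS-MS (MRM, deuterated internal standard). Tmax read directly from individual noncompartmental concentration–time data.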

[8] = Apparent volume of distribution with respect to the bioavailability in healthy human at 40 mg, po administered as two 20 mg immediate release tablets daily for 3 days during 10 hrs overnight fasting state measured after 1 day; conditions: in vivo, read-out: Vc/F; how it was run: as §1
[9] = Half life in healthy human plasma at 20 mg, po administered as single ascending doses as solution during 10 hrs overnight fasting state; how it was run: as §3
[10] = Tmax in healthy human plasma at 40 mg, po administered as two 20 mg immediate release tablets daily for 3 days during 10 hrs overnight fasting state measured after 3 day
How it was run: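 Healthy Caucasian men (8 active, 4 placebo per dose) dosed with tablets daily for 3 days after 10-h fast. Lithium-heparin plasma sampled predose and 0.25–14 h after day-1 and day-3 doses, stored frozen. Parent and M1–M3 quantified by LC/MS-MS in positive-ion MRM. Tmax taken directly from observed individual data.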

## C[C@H]1[C@H](N2CCS(=O)(=O)CC2)O[C@@H]2O[C@@]3(C)CC[C@H]4[C@H](C)CC[C@@H]1[C@@]24OO3 [ARTEMIFONE]
[1]
  Vd/F: 16.1 L/kg
[2]
  Cmax: 96.4 ng/mL
Plasma
  Ratio: 84%
[3]
  MRT: 2.91 h
[4]
  half-life: 3.54 h
[5]
  Vd/F: 13.7 L/kg
[6]
  AUC at 10 h: 71.8 ng·h/mL
[7]
  Tmax: 0.25 h
[8]
  Vd/F: 12.8 L/kg
[9]
  half-life: 3.48 h
[10]
  Tmax: 1.13 h
